According to ChEMBL document CHEMBL3734686, “Synthesis, Photophysical Properties, and Biological Evaluation of trans-Bisthioglycosylated Tetrakis(fluorophenyl)chlorin for Photodynamic Therapy” (J Med Chem, 2015):
Activity calls are given as the source filed them.

How the values were obtained:
[1] = Ratio of drug level in tumor to skin in BALB/c mouse implanted with mouse 4T1 cells ip after 24 hrs; conditions: in vivo
[2] = Drug uptake in BALB/c mouse small intestine implanted with mouse 4T1 cells assessed per gram of tissue at 0.18 mg/kg, ip after 12 hrs by HPLC-based fluorescence analysis; type: ADME, organism-based; conditions: in vivo
Procedure, shortened: (§1)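 Female BALB/c mice with 4T1 cells (1 × 10^6 in HBSS) implanted in left rear thigh; single i.p. dose, 7 in ethanol/PEG400/H2O (2/3/5) with 0.1% DMSO, mono-L-aspartyl chlorin e6 in saline; kept dark until sacrifice. Tissues washed, frozen, homogenized in CH3OH/DMSO/H2O (32/8/1), centrifuged 2300×g; supernatant analysed by HPLC with fluorescence detection; three animals per time point.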

Stomach [3] = test: Drug uptake in BALB/c mouse stomach implanted with mouse 4T1 cells assessed per gram of tissue at 0.18 mg/kg, ip after 6 hrs by HPLC-based fluorescence analysis; type: ADME, organism-based; conditions: in vivo
Procedure, shortened: as §1

Urinary bladder [4] = test: Drug uptake in BALB/c mouse bladder implanted with mouse 4T1 cells assessed per gram of tissue at 0.18 mg/kg, ip after 48 hrs by HPLC-based fluorescence analysis; type: ADME, organism-based; conditions: in vivo
Procedure, shortened: (§2)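 Female BALB/c mice bearing 4T1 thigh tumours received an i.p. dose in ethanol/PEG400/H2O (2/3/5) with 0.1% DMSO, or in saline, and were kept dark until killed. Tissues were weighed (100 mg), homogenised in CH3OH/DMSO/H2O (32/8/1) and centrifuged twice at 2300×g at 4°C. Supernatants were analysed by HPLC with fluorescence detection (λex 404/λem 654 nm or λex 400/λem 666 nm). n = 3 per time point.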

Liver [5] = test: Drug uptake in BALB/c mouse liver implanted with mouse 4T1 cells assessed per gram of tissue at 0.18 mg/kg, ip after 48 hrs by HPLC-based fluorescence analysis; type: ADME, organism-based; conditions: in vivo
Procedure, shortened: as §2

4T1 [6] = test: Antitumor activity against mouse 4T1 cells implanted in BALB/c mouse at 0.18 mg/kg, ip assessed as tumor growth inhibition administered for 48 hrs followed by irradiation at 40 mW/cm2 for 20.1 mins measured after 5 days by Vernier calipers; type: functional, organism-based
Procedure, shortened: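 Female BALB/c mice carried 4T1 thigh tumours (1 × 10^6 cells) of 50–60 mm3. They were dosed i.p. at 250–31.25 nmol·kg−1 in ethanol/PEG400/H2O (2/3/5) containing 0.1% DMSO and kept dark. At 48 h the tumour was irradiated with a 100-W halogen lamp at 40 mW·cm−2 for 20.1 min. Tumour size was measured daily by caliper as length × width²/2 and normalised to day 0.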

4T1 [7] = test: Drug uptake in mouse 4T1 cells implanted in BALB/c mouse assessed per gram of tissue at 0.18 mg/kg, ip after 12 hrs by HPLC-based fluorescence analysis; type: ADME, organism-based; conditions: in vivo
Procedure, shortened: as §1

4T1 [8] = test: Potency index, ratio of compound antitumor activity to mono-L-aspartyl chlorin e6 antitumor activity against mouse 4T1 cells implanted in ip dosed BALB/c mouse; type: functional
Stomach [9] = test: Drug uptake in BALB/c mouse stomach implanted with mouse 4T1 cells assessed per gram of tissue at 0.18 mg/kg, ip after 48 hrs by HPLC-based fluorescence analysis; type: ADME, organism-based; conditions: in vivo
Procedure, shortened: as §1

Liver [10] = test: Drug uptake in BALB/c mouse liver implanted with mouse 4T1 cells assessed per gram of tissue at 0.18 mg/kg, ip after 6 hrs by HPLC-based fluorescence analysis; type: ADME, organism-based; conditions: in vivo
Procedure, shortened: as §2

[11] = Drug uptake in BALB/c mouse small intestine implanted with mouse 4T1 cells assessed per gram of tissue at 0.18 mg/kg, ip after 24 hrs by HPLC-based fluorescence analysis; type: ADME, organism-based; conditions: in vivo
Procedure, shortened: as §1

T98G = test: Photocytotoxicity against human T98G cells assessed as cell survival preincubated for 24 hrs followed by irradiation at 16 J/cm2 measured at 24 hrs by WST-8 assay; type: functional, cell-based; conditions: light or radiation study
Procedure, shortened: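 Cells (5 × 10^3/well) in DMEM with 10% FCS, 24 h at 37°C, 5% CO2; photosensitizer 1–50000 nM (1% DMSO final) for 24 h, washed, fresh medium. Irradiated with 100-W halogen lamp through λ>500 nm or λ>600 nm cutoff filter to 16 J·cm−2; WST-8 absorbance at 450 nm 24 h later, survival normalized to no-drug wells.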

Urinary bladder [12] = test: Drug uptake in BALB/c mouse bladder implanted with mouse 4T1 cells assessed per gram of tissue at 0.18 mg/kg, ip after 24 hrs by HPLC-based fluorescence analysis; type: ADME, organism-based; conditions: in vivo
Procedure, shortened: as §2

Heart = test: Drug uptake in BALB/c mouse heart implanted with mouse 4T1 cells assessed per gram of tissue at 0.18 mg/kg, ip after 24 hrs by HPLC-based fluorescence analysis; type: ADME, organism-based; conditions: in vivo
Procedure, shortened: as §2

Stomach [13] = test: Drug uptake in BALB/c mouse stomach implanted with mouse 4T1 cells assessed per gram of tissue at 0.18 mg/kg, ip after 12 hrs by HPLC-based fluorescence analysis; type: ADME, organism-based; conditions: in vivo
Procedure, shortened: as §1

4T1 [14] = test: Drug uptake in mouse 4T1 cells implanted in BALB/c mouse assessed per gram of tissue at 0.18 mg/kg, ip after 48 hrs by HPLC-based fluorescence analysis; type: ADME, organism-based; conditions: in vivo
Procedure, shortened: as §1

Zone of skin [15] = test: Drug uptake in BALB/c mouse skin implanted with mouse 4T1 cells assessed per gram of tissue at 0.18 mg/kg, ip after 24 hrs by HPLC-based fluorescence analysis; type: ADME, organism-based; conditions: in vivo
Procedure, shortened: as §1

Spleen [16] = test: Drug uptake in BALB/c mouse spleen implanted with mouse 4T1 cells assessed per gram of tissue at 0.18 mg/kg, ip after 48 hrs by HPLC-based fluorescence analysis; type: ADME, organism-based; conditions: in vivo
Procedure, shortened: as §1

Zone of skin [17] = test: Drug uptake in BALB/c mouse skin implanted with mouse 4T1 cells assessed per gram of tissue at 0.18 mg/kg, ip after 6 hrs by HPLC-based fluorescence analysis; type: ADME, organism-based; conditions: in vivo
Procedure, shortened: as §1

Spleen [18] = test: Drug uptake in BALB/c mouse spleen implanted with mouse 4T1 cells assessed per gram of tissue at 0.18 mg/kg, ip after 72 hrs by HPLC-based fluorescence analysis; type: ADME, organism-based; conditions: in vivo
Procedure, shortened: as §1

[19] = Drug uptake in BALB/c mouse small intestine implanted with mouse 4T1 cells assessed per gram of tissue at 0.18 mg/kg, ip after 6 hrs by HPLC-based fluorescence analysis; type: ADME, organism-based; conditions: in vivo
Procedure, shortened: as §1

HeLa = test: Drug uptake in human HeLa cells at 0.1 uM after 24 hrs by spectrophotometrical analysis; type: ADME, cell-based
Procedure, shortened: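 HeLa cells (2.5 × 10^6/well) in DMEM with 10% FCS, preincubated 24 h at 37°C; photosensitizer added to 0.1 µM final (1% DMSO) for 24 h, two wells each. Cells washed twice with PBS, lysed in DMSO, Soret-band absorbance read against DMSO calibration; mean of three replicate experiments.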

[20] = Induction of reactive oxygen generation assessed as quantum yield of hydroxyl radical generation in O2 saturated PBS containing 1% DMSO under photoirradiation by spectrometry relative to control hematoporphyrin; type: physicochemical; conditions: buffer
Procedure, shortened: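 Photosensitizer (1.00 µM) with HPF (2.00 µM) in PBS containing 1% DMSO, oxygenated 1 min, irradiated with 100-W halogen lamp through λ>500 nm cutoff filter at 37°C; hematoporphyrin as reference.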

[21] = Induction of reactive oxygen generation assessed as quantum yield of singlet oxygen generation in O2 saturated D2O containing 0.1% DMSO by spectrometry; type: physicochemical
Procedure, shortened: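 Photosensitizer in D2O with 0.1% DMSO, absorbance set to 0.4 at its excitation wavelength, oxygen-purged 1 min; singlet-oxygen luminescence recorded with NIR photomultiplier cooled to 193 K; TPPS as reference.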

- Ratio [1]: 60
- Drug uptake [2]: 80 ng
- Drug uptake (Stomach [3]): 48 ng/g
- Drug uptake (Urinary bladder [4]): 3 ng/g
- Drug uptake (Liver [5]): 9 ng
- Drug uptake (4T1 [7]): 4 ng/g
- Drug uptake (Stomach [9]): 6 ng
- Drug uptake (Liver [10]): 109 ng/g
- Drug uptake [11]: 39 ng/g
- Drug uptake (Urinary bladder [12]): 77 ng
- Drug uptake (Heart): 6.1 ng/g
- Drug uptake (Stomach [13]): 20 ng/g
- Drug uptake (4T1 [14]): 1.4 ng/g
- Drug uptake (Zone of skin [15]): 0 ng
- Drug uptake (Spleen [16]): 14 ng
- Drug uptake (Zone of skin [17]): 5 ng
- Drug uptake (Spleen [18]): 8 ng
- Drug uptake [19]: 90 ng
- Drug uptake (HeLa): Active
- Ratio [20]: 1.2
- Activity [21]: 0.25
Compound: CN1CC2C3=N/C(=C(/c4c(F)c(F)c(S[C@@H]5O[C@H](CO)[C@@H](O)[C@H](O)[C@H]5O)c(F)c4F)C4=N/C(=C(/c5c(F)c(F)c(F)c(F)c5F)c5ccc([nH]5)/C(c5c(F)c(F)c(S[C@@H]6O[C@H](CO)[C@@H](O)[C@H](O)[C@H]6O)c(F)c5F)=C5/C=CC(=N5)C3c3c(F)c(F)c(F)c(F)c3F)C=C4)C2C1 (some centres undefined)
- Activity (4T1 [6]): Active
- Ratio (4T1 [8]): 250
- EC50 (T98G): 0.5 nM
